# Measured values as given in ChEMBL document CHEMBL1158850, “Structure-activity relationship and classification of flavonoids as inhibitors of xanthine oxidase and superoxide scavengers” (J Nat Prod, 1998).
# The source made the active and inactive calls. No cut-off for these calls is given here.
# How the values were obtained:
# [1] = Antioxidant activity assessed as superoxide-scavenging activity by nitrite method; assay type: functional
# [2] = target: Xanthine dehydrogenase/oxidase (Homo sapiens, UniProt P47989); assay: Inhibition of xanthine oxidase assessed as decrease in uric acid production by spectrophotometry
# Chain of Xanthine dehydrogenase/oxidase (P47989 whole entry): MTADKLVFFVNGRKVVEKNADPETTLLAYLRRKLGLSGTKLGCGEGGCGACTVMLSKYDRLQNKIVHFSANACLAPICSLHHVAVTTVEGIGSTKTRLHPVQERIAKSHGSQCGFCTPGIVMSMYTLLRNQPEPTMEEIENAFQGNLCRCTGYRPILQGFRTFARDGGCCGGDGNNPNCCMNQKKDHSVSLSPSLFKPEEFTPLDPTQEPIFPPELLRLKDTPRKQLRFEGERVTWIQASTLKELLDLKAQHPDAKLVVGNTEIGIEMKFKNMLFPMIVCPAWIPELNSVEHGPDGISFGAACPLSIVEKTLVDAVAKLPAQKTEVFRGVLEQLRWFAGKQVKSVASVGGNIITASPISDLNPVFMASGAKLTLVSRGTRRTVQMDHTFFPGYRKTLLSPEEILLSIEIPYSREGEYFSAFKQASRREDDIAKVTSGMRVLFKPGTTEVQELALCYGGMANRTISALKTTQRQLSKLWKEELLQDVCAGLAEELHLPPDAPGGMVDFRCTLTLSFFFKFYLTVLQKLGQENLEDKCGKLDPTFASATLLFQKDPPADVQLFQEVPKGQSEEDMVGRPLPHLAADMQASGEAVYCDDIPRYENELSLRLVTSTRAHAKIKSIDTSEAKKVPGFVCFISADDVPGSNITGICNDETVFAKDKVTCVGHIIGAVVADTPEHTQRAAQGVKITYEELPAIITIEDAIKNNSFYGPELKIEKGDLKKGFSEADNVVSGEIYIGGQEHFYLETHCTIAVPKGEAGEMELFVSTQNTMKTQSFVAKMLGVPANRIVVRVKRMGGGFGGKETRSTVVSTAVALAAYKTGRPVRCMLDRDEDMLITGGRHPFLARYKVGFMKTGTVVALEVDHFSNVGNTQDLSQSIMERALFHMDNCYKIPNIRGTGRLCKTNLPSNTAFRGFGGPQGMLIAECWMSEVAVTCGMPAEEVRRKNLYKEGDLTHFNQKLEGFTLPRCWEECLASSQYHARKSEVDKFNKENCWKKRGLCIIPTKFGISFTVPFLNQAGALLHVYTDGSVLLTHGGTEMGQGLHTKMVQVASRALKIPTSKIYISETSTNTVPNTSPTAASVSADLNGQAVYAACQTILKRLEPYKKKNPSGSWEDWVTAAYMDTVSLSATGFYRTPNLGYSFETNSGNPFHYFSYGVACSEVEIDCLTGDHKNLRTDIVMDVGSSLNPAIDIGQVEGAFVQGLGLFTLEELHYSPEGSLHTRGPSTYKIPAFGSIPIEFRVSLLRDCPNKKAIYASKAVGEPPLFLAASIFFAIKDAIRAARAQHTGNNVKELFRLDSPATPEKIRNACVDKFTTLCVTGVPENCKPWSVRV
# Method in brief: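 Flavonoid at various concentrations with 50 µM xanthine, 0.2 mM hydroxylamine and 0.1 mM EDTA. Stopped with HCl, then uric acid read as absorbance at 290 nm against an enzyme-free blank. IC50 by linear regression.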
# [3] = Prooxidant effect assessed as superoxide production by nitrite method; assay type: functional
# Method in brief: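 Xanthine oxidase (6.25 mU/mL, in 200 mM phosphate buffer pH 7.50) generated superoxide from 50 µM xanthine with 0.2 mM hydroxylamine and 0.1 mM EDTA, plus flavonoid at various concentrations. Incubated 30 min at 37 °C. Superoxide read by the nitrite method: stood 30 min at room temperature, then absorbance at 550 nm. Levels compared with control experiments; IC50 from linear regression.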
Structure (SMILES),IC50 [1],IC50 [2],Activity [3]
O=C1CC(c2ccc(O)cc2)Oc2ccccc21 (configuration not stated) [4'-HYDROXY-FLAVANONE],> 18000 nM,> 30000 nM,–
O=c1cc(-c2ccccc2)oc2cc(O)ccc12 [7-HYDROXYFLAVONE],> 100000 nM,38000 nM,Active
Oc1cc(O)c2c(c1)O[C@H](c1ccc(O)c(O)c1)[C@H](O)C2 [(-)-EPICATECHIN],1590 nM,> 100000 nM,–
Oc1ncnc2[nH]ncc12 [ALLOPURINOL],230 nM,–,–
O=c1cc(-c2ccc(O)cc2)oc2cc(O)cc(O)c12 [APIGENIN],1330 nM,700 nM,–
O=c1cc(-c2ccccc2)oc2cc(O)c(O)c(O)c12 [BAICALEIN],2720 nM,2790 nM,–
O=c1cc(-c2ccccc2)oc2cc(O)cc(O)c12 [CHRYSIN],1870 nM,840 nM,–
COc1cc(-c2cc(=O)c3c(O)cc(O[C@@H]4O[C@H](CO)[C@@H](O)[C@H](O)[C@H]4O[C@@H]4O[C@@H](C)[C@H](O)[C@@H](O)[C@H]4O)cc3o2)ccc1O [CHRYSOERIOL-7-O-NEOHESPERIDOSIDE],> 100000 nM,> 100000 nM,–
Oc1cc(O)c2c(c1)O[C@H](c1ccc(O)c(O)c1)[C@@H](O)C2 [CIANIDANOL],1610 nM,> 100000 nM,–
COc1cc2oc(-c3ccc(O[C@@H]4O[C@H](CO)[C@@H](O)[C@H](O)[C@H]4O)cc3)cc(=O)c2c(O)c1OC [CIRSIMARIN],> 100000 nM,> 100000 nM,–
Oc1cc(O)c2c(c1)O[C@H](c1cc(O)c(O)c(O)c1)[C@H](O)C2 [EPIGALLOCATECHIN],480 nM,> 100000 nM,–
O=c1c(O)c(-c2ccc(O)c(O)c2)oc2cc(O)ccc12 [FISETIN],1840 nM,4330 nM,–
COc1cc(-c2oc3cc(O)cc(O)c3c(=O)c2O)ccc1O [ISORHAMNETIN],2750 nM,2510 nM,–
O=c1cc(-c2ccc(O)c(O)c2)oc2cc(O)cc(O)c12 [LUTEOLIN],1130 nM,550 nM,–
O=c1c(O)c(-c2cc(O)c(O)c(O)c2)oc2cc(O)cc(O)c12 [MYRICETIN],330 nM,2380 nM,–
O=C1C[C@@H](c2ccc(O)cc2)Oc2cc(O)cc(O)c21 [NARINGENIN],> 50000 nM,> 50000 nM,–
O=c1c(O)c(-c2ccc(O)c(O)c2)oc2cc(O)cc(O)c12 [QUERCETIN],1630 nM,–,–
C[C@@H]1O[C@@H](Oc2c(-c3ccc(O)c(O)c3)oc3cc(O)cc(O)c3c2=O)[C@H](O)[C@H](O)[C@H]1O [QUERCITRIN],8100 nM,> 100000 nM,–

# Continued, in another order:
IC50 [1],IC50 [2],Structure (SMILES),Activity [3]
1730 nM,–,O=C1c2c(O)cc(O)cc2OC(c2ccc(O)c(O)c2)C1O (racemic) [TAXIFOLIN],–
> 100000 nM,> 100000 nM,O=c1c(O)c(-c2ccccc2)oc2ccccc12 [FLAVONOL],–
6740 nM,1800 nM,O=c1c(O)c(-c2ccccc2)oc2cc(O)cc(O)c12 [GALANGIN],–
840 nM,1060 nM,O=c1c(O)c(-c2ccc(O)cc2)oc2cc(O)cc(O)c12 [KAEMPFEROL],–
2370 nM,11900 nM,C[C@@H]1O[C@@H](O[C@H]2[C@H](Oc3cc(O)c4c(=O)cc(-c5ccc(O)c(O)c5)oc4c3)O[C@H](CO)[C@@H](O)[C@@H]2O)[C@H](O)[C@H](O)[C@H]1O [LONICERIN],–
9100 nM,10100 nM,O=c1c(O)c(-c2ccc(O)cc2O)oc2cc(O)cc(O)c12 [MORIN],–
3400 nM,14800 nM,C[C@@H]1O[C@@H](OC[C@H]2O[C@@H](Oc3c(-c4ccc(O)cc4)oc4cc(O)cc(O)c4c3=O)[C@H](O)[C@@H](O)[C@@H]2O)[C@H](O)[C@H](O)[C@H]1O [NICOTIFLOROSIDE],–
> 100000 nM,> 100000 nM,COc1ccc(-c2cc(=O)c3c(OC)c(OC)c(OC)c(OC)c3o2)cc1OC [NOBILETIN],–
2600 nM,7700 nM,COc1cc(O)c2c(=O)c(O)c(-c3ccc(OC)c(O)c3)oc2c1 [OMBUINE],–
–,52200 nM,C[C@@H]1O[C@@H](OC[C@H]2O[C@@H](Oc3c(-c4ccc(O)c(O)c4)oc4cc(O)cc(O)c4c3=O)[C@H](O)[C@@H](O)[C@@H]2O)[C@H](O)[C@H](O)[C@H]1O [RUTIN],–
> 100000 nM,> 100000 nM,COc1ccc(-c2cc(=O)c3c(OC)c(OC)c(OC)c(OC)c3o2)cc1 [TANGERETIN],–
> 100000 nM,> 100000 nM,O=C(/C=C/c1ccc(O)cc1)OC[C@H]1O[C@@H](Oc2c(-c3ccc(O)cc3)oc3cc(O)cc(O)c3c2=O)[C@H](O)[C@@H](O)[C@@H]1O [TILIROSIDE],–
